Assay results as given in ChEMBL document CHEMBL3352008, “Dualsteric muscarinic antagonists--orthosteric binding pose controls allosteric subtype selectivity” (J Med Chem, 2014).
Calls of active or inactive are those of the source. The calls are words filed in the database; no cut-off is given here.

molecular target: Muscarinic acetylcholine receptor M2 (Homo sapiens, UniProt P08172, Y104A); test: Displacement of [3H]-NMS from human muscarinic M2 Y104A mutant expressed in Flp-In-CHO cells by liquid scintillation counting; assay type: cell-based
Procedure, shortened: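 Bound separated either by rapid filtration or, in some cases, by centrifugation at 21000g, 15 °C, 20 min. Pellet washed once, resuspended, counted by liquid scintillation. Triplicate determinations.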

Chain of Muscarinic acetylcholine receptor M2 (Homo sapiens, UniProt P08172, Y104A) (P08172 whole entry Y104A): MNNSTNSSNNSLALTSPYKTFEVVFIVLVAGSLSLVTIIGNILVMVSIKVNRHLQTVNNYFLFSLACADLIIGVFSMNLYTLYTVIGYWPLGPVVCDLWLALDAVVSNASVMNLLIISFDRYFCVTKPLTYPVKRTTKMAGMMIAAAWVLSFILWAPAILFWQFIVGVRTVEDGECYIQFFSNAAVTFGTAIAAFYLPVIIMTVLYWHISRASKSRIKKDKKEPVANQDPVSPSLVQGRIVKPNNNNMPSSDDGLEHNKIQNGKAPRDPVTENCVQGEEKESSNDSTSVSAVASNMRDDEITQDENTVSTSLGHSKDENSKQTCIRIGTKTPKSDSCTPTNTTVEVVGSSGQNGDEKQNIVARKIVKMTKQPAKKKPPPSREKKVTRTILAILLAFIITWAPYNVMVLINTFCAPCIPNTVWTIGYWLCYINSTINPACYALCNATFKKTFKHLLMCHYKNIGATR

Question: With `C[N+](C)(CCCCCC[N+]1(C)[C@@H]2C[C@H](OC(=O)[C@H](CO)c3ccccc3)C[C@H]1[C@@H]1O[C@@H]12)CCCN1C(=O)c2ccccc2C1=O` (stereo partly specified) as the compound, how does the Ki read?
Answer: 0.0501 µM

Question: Which Ki does the source give for `C[N+](C)(C)CCCCCC[N+]1(C)[C@@H]2CC[C@@H]1CC(OC(=O)C(CO)c1ccccc1)C2` (relative stereo) here?
Answer: 0.151 µM

Question: How did the Ki turn out when `C[N+](C)(C)CC#CCOC1=NOCC1` was run?
Answer: 0.257 µM

Question: Which Ki does the source give for `C[N+](C)(C)CCCCCC[N+](C)(C)CC#CCOC1=NOCC1` here?
Answer: 1.29 µM

Question: How did the Ki turn out when `C[N+](C)(CC#CCOC1=NOCC1)CCCCCC[N+](C)(C)CCCN1C(=O)c2ccccc2C1=O` was run?
Answer: 0.204 µM

molecular target: T1, Muscarinic acetylcholine receptor M5 (Homo sapiens, UniProt P08912); test: Displacement of [3H]-NMS from wild-type human muscarinic M5 receptor expressed in CHO-K1 cells by liquid scintillation counting; assay type: cell-based
T1 sequence (P08912 whole entry): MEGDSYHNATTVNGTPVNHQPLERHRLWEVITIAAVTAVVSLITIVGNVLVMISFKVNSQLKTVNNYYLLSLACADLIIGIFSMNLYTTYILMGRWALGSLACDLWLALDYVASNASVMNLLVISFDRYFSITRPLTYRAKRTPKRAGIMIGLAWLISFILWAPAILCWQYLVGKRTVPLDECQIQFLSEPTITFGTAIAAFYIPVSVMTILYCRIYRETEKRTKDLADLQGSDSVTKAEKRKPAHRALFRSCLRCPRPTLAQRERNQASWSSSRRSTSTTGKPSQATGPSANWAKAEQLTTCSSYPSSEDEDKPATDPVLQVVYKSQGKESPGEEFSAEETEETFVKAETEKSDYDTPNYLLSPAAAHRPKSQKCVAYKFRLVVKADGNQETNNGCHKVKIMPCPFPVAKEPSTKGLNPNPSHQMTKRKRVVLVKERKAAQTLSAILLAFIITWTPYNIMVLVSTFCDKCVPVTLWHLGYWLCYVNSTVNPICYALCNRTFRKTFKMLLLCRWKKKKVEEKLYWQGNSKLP
Procedure, shortened: (§1)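 Separated by rapid filtration, counted by liquid scintillation. Means ± SEM of 3−4 independent experiments in triplicate; unpaired two-tailed t test versus wild type.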

Question: With `C[N+](C)(CCCCCC[N+]1(C)[C@@H]2C[C@H](OC(=O)[C@H](CO)c3ccccc3)C[C@H]1[C@@H]1O[C@@H]12)CCCN1C(=O)c2ccccc2C1=O` (stereo partly specified) as the compound, how does the Ki read?
Answer: 0.017 µM

Question: Which Ki does the source give for `C[N+](C)(C)CCCCCC[N+]1(C)[C@@H]2CC[C@@H]1CC(OC(=O)C(CO)c1ccccc1)C2` (relative stereo) here?
Answer: 0.0871 µM

Question: `C[N+](C)(C)CC#CCOC1=NOCC1` was tested. Which Ki did it give?
Answer: 0.12 µM

Question: For `C[N+](C)(C)CCCCCC[N+](C)(C)CC#CCOC1=NOCC1`, which Ki is on record?
Answer: 3.98 µM

Question: Which Ki does the source give for `C[N+](C)(CC#CCOC1=NOCC1)CCCCCC[N+](C)(C)CCCN1C(=O)c2ccccc2C1=O` here?
Answer: 30.2 µM

molecular target: Muscarinic acetylcholine receptor M2 (Homo sapiens, UniProt P08172, T423H/Y177Q); test: Displacement of [3H]-NMS from human muscarinic M2 Y177Q/T423H mutant expressed in Flp-In-CHO cells by liquid scintillation counting; assay type: cell-based; procedure, shortened: as §1
Sequence (P08172 whole entry Y177Q/T423H): as the sequence (P08172 whole entry Y104A) above, with A104Y, Y177Q, T423H counted along it

Question: For `C[N+](C)(CCCCCC[N+]1(C)[C@@H]2C[C@H](OC(=O)[C@H](CO)c3ccccc3)C[C@H]1[C@@H]1O[C@@H]12)CCCN1C(=O)c2ccccc2C1=O` (stereo partly specified), which Ki is on record?
Answer: 0.00708 µM

Question: For `C[N+](C)(C)CCCCCC[N+]1(C)[C@@H]2CC[C@@H]1CC(OC(=O)C(CO)c1ccccc1)C2` (relative stereo), which Ki is on record?
Answer: 0.0182 µM

Question: For `C[N+](C)(C)CC#CCOC1=NOCC1`, which Ki is on record?
Answer: 0.00219 µM

Question: Which Ki does the source give for `C[N+](C)(C)CCCCCC[N+](C)(C)CC#CCOC1=NOCC1` here?
Answer: 0.0646 µM

Question: Which Ki does the source give for `C[N+](C)(CC#CCOC1=NOCC1)CCCCCC[N+](C)(C)CCCN1C(=O)c2ccccc2C1=O` here?
Answer: 0.2 µM

molecular target: T2, Muscarinic acetylcholine receptor M2 (Homo sapiens) (UniProt P08172); test: Antagonist activity at wild-type human muscarinic M2 receptor expressed in Flp-In-CHO cells assessed as inhibition of acetylcholine-induced effect at 0.01 to 100 uM by time-course assay; assay type: cell-based
T2 sequence (whole entry): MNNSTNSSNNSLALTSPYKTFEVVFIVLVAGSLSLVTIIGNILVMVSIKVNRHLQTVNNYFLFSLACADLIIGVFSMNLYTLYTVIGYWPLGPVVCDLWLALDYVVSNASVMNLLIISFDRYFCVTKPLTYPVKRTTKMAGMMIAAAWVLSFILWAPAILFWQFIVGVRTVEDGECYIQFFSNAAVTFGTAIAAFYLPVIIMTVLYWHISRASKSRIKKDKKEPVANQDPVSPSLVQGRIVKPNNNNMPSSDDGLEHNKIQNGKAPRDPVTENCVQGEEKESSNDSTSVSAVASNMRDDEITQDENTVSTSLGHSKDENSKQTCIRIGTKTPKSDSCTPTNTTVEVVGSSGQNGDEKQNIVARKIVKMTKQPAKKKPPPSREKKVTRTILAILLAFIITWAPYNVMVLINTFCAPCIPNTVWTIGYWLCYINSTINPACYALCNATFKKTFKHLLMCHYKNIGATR
Procedure, shortened: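 Label-free dynamic mass redistribution (Epic reader) in Flp-In-CHO cells stably expressing hM2, seeded at 12500 cells/well and grown 20 h at 37 °C to confluence. Cells washed and rested 2 h at 28 °C in HBSS with 20 mM HEPES, pH 7.0. DMR signal induced by a maximally effective acetylcholine concentration, antagonist then added and response followed over time. Representative experiment, n = 4, repeated at least twice on separate days.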

Question: For `CN1[C@@H]2CC[C@H]1CC(OC(=O)[C@H](CO)c1ccccc1)C2` (stereo partly specified), which inhibition is on record?
Answer: Active

molecular target: Muscarinic acetylcholine receptor M2 (Homo sapiens, UniProt P08172, W422A); test: Displacement of [3H]-NMS from human muscarinic M2 W422A mutant expressed in Flp-In-CHO cells by liquid scintillation counting; assay type: cell-based; procedure, shortened: as §1
Sequence (P08172 whole entry W422A): as the sequence (P08172 whole entry Y104A) above, with A104Y, W422A counted along it

Question: `C[N+](C)(CCCCCC[N+]1(C)[C@@H]2C[C@H](OC(=O)[C@H](CO)c3ccccc3)C[C@H]1[C@@H]1O[C@@H]12)CCCN1C(=O)c2ccccc2C1=O` (stereo partly specified) was tested. Which Ki did it give?
Answer: 0.00692 µM

Question: How did the Ki turn out when `C[N+](C)(C)CCCCCC[N+]1(C)[C@@H]2CC[C@@H]1CC(OC(=O)C(CO)c1ccccc1)C2` (relative stereo) was run?
Answer: 0.055 µM

Question: For `C[N+](C)(C)CC#CCOC1=NOCC1`, which Ki is on record?
Answer: 0.01 µM

Question: How did the Ki turn out when `C[N+](C)(C)CCCCCC[N+](C)(C)CC#CCOC1=NOCC1` was run?
Answer: 0.275 µM

Question: How did the Ki turn out when `C[N+](C)(CC#CCOC1=NOCC1)CCCCCC[N+](C)(C)CCCN1C(=O)c2ccccc2C1=O` was run?
Answer: 0.0759 µM

molecular target: Muscarinic acetylcholine receptor M2 (Homo sapiens, UniProt P08172, Y177Q); test: Displacement of [3H]-NMS from human muscarinic M2 Y177Q mutant expressed in Flp-In-CHO cells by liquid scintillation counting; assay type: cell-based; procedure, shortened: as §1
Sequence (P08172 whole entry Y177Q): as the sequence (P08172 whole entry Y104A) above, with A104Y, Y177Q counted along it

Question: With `C[N+](C)(CCCCCC[N+]1(C)[C@@H]2C[C@H](OC(=O)[C@H](CO)c3ccccc3)C[C@H]1[C@@H]1O[C@@H]12)CCCN1C(=O)c2ccccc2C1=O` (stereo partly specified) as the compound, how does the Ki read?
Answer: 0.00708 µM

Question: `C[N+](C)(C)CCCCCC[N+]1(C)[C@@H]2CC[C@@H]1CC(OC(=O)C(CO)c1ccccc1)C2` (relative stereo) was tested. Which Ki did it give?
Answer: 0.0186 µM

Question: How did the Ki turn out when `C[N+](C)(C)CC#CCOC1=NOCC1` was run?
Answer: 0.00871 µM

Question: Which Ki does the source give for `C[N+](C)(C)CCCCCC[N+](C)(C)CC#CCOC1=NOCC1` here?
Answer: 0.0912 µM

Question: `C[N+](C)(CC#CCOC1=NOCC1)CCCCCC[N+](C)(C)CCCN1C(=O)c2ccccc2C1=O` was tested. Which Ki did it give?
Answer: 0.275 µM

molecular target: T3, Muscarinic acetylcholine receptor M2 (Homo sapiens, UniProt P08172); test: Displacement of [3H]-NMS from wild-type human muscarinic M2 receptor expressed in Flp-In-CHO cells by liquid scintillation counting; assay type: cell-based; procedure, shortened: as §1
T3 sequence (P08172 whole entry): T2 sequence (whole entry)

Question: `CN(C)CC#CCOC1=NOCC1` was tested. Which Ki did it give?
Answer: 0.1 µM

Question: With `C[N+](C)(CCCCCC[N+]1(C)[C@@H]2C[C@H](OC(=O)[C@H](CO)c3ccccc3)C[C@H]1[C@@H]1O[C@@H]12)CCCN1C(=O)c2ccccc2C1=O` (stereo partly specified) as the compound, how does the Ki read?
Answer: 0.00813 µM

Question: For `C[N+](C)(C)CCCCCC[N+]1(C)[C@@H]2CC[C@@H]1CC(OC(=O)C(CO)c1ccccc1)C2` (relative stereo), which Ki is on record?
Answer: 0.0162 µM

Question: For `C[N+](C)(C)CC#CCOC1=NOCC1`, which Ki is on record?
Answer: 0.00251 µM

Question: How did the Ki turn out when `C[N+](C)(CC#CCOC1=NOCC1)CCCCCC[N+](C)(C)CCCN1C(=O)c2ccccc2C1=O` was run?
Answer: 0.0912 µM
